In series [1] the target is T1, Adrenergic receptor alpha-1 (Rattus norvegicus, UniProt P15823+P23944+P43140).
T1 sequence (P15823 whole entry): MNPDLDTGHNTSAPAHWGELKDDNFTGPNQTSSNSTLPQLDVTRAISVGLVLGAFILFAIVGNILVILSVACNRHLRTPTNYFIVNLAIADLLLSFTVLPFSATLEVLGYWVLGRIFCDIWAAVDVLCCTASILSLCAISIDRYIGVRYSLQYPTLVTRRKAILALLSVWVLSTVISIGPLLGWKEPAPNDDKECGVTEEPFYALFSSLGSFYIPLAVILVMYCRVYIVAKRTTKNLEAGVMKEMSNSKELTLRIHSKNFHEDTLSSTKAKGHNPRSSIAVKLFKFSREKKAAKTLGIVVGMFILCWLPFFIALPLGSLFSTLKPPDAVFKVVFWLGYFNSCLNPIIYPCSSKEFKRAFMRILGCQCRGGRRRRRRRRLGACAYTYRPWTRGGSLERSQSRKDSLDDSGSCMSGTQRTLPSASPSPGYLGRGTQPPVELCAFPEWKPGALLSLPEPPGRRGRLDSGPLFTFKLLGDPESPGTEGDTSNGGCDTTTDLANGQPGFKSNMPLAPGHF
T1 sequence (P23944 whole entry): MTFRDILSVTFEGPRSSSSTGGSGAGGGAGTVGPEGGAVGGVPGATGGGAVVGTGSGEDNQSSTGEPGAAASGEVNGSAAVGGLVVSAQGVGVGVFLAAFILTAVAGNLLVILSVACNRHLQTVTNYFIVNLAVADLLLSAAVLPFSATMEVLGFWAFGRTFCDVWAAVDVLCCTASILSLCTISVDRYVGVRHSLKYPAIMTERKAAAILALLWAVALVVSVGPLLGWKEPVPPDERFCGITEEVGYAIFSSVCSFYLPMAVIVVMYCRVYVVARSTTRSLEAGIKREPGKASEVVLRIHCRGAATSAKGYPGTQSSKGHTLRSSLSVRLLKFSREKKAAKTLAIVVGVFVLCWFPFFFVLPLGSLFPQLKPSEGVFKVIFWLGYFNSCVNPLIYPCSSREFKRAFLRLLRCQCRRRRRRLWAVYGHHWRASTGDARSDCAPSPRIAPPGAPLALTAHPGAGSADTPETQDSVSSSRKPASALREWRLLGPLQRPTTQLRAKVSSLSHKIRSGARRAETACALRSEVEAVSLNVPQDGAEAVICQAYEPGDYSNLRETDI
T1 sequence (P43140 whole entry): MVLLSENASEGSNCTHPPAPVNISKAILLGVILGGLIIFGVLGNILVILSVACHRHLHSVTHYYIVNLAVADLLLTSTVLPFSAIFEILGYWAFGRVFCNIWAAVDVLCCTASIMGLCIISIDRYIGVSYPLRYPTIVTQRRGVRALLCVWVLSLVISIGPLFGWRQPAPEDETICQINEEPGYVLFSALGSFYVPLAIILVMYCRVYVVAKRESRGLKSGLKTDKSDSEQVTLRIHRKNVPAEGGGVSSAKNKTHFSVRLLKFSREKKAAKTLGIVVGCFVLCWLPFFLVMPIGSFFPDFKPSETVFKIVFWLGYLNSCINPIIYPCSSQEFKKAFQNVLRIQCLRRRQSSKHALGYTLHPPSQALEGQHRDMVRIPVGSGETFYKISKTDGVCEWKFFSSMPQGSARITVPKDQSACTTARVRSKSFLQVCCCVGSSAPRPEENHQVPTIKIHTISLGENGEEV
The series can be described thus: Displacement of [3H]prazosin from alpha1 adrenoceptor in rat cerebral cortex after 30 mins by microbeta scintillation counting. The series is classed as tissue-based. In short, it runs like this: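 Rat cerebral cortex homogenised in ice-cold 50 mM Tris-HCl (pH 7.6 at 25 °C), washed twice at 20000×g and resuspended at 10 mg wet weight/ml. Incubated with [3H]prazosin (19.5 Ci/mmol) and test compound for 30 min at 25 °C. Nonspecific binding defined with 10 µM phentolamine. GF/B filtration, scintillation counting, three-parameter logistic competition fit.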
A general note: Loss of bound radioactivity is the signal in a displacement assay; it reports binding, not function.

Series [2] has as its system Rattus norvegicus. Put plainly: Antiarrhythmic activity in Wistar rat assessed as effect on heart beat at 10 mg/kg, iv after 1 min. The series is classed as functional. In short, it runs like this:
(§1)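 Male Wistar rats (180–250 g), anaesthetised with thiopental 60 mg/kg ip. Standard lead II ECG recorded at 50 mm/s just before dosing and at 1, 5 and 15 min after. Heart rate and P–Q, Q–T and QRS intervals were read. n=6 per group, mean ± SEM, one-way ANOVA.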

Series [3] concerns Rattus norvegicus. The series can be described thus: Antiarrhythmic activity in Wistar rat assessed as effect on heart beat at 10 mg/kg, iv after 5 mins. The series is classed as functional. In short, it runs like this: as §1
The subject of series [4] is Rattus norvegicus. The series can be described thus: Antiarrhythmic activity in Wistar rat assessed as effect on heart beat at 10 mg/kg, iv after 15 mins. The series is classed as functional. In short, it runs like this:
as §1

Series [5] relates to Rattus norvegicus. Put plainly: Cardiotoxicity in Wistar rat assessed as effect on P-Q interval at 10 mg/kg, iv after 1 min. The series is classed as toxicity, organism-based. On the set-up: dose 10 mg/kg, route intravenous. The settings on record: in vivo. The gist of the method:
as §1

The subject of series [6] is Rattus norvegicus. The series can be described thus: Cardiotoxicity in Wistar rat assessed as effect on P-Q interval at 10 mg/kg, iv after 5 mins. The series is classed as toxicity, organism-based. On the set-up: dose 10 mg/kg, route intravenous. The settings on record: in vivo. In short, it runs like this: as §1
Series [7] relates to Rattus norvegicus. The series can be described thus: Cardiotoxicity in Wistar rat assessed as effect on P-Q interval at 10 mg/kg, iv after 15 mins. The series is classed as toxicity, organism-based. On the set-up: dose 10 mg/kg, route intravenous. The conditions noted are these: in vivo, 0.25 h. The gist of the method: as §1
The test system of series [8] is Rattus norvegicus. Put plainly: Cardiotoxicity in Wistar rat assessed as effect on Q-T interval at 10 mg/kg, iv after 1 min. The series is classed as toxicity, organism-based. On the set-up: dose 10 mg/kg, route intravenous. The settings on record: in vivo. In short, it runs like this: as §1
Series [9] deals with Rattus norvegicus. The series can be described thus: Cardiotoxicity in Wistar rat assessed as effect on Q-T interval at 10 mg/kg, iv after 5 mins. The series is classed as toxicity, organism-based. On the set-up: dose 10 mg/kg, route intravenous. The settings on record: in vivo. The gist of the method: as §1
Series [10] relates to Rattus norvegicus. The series can be described thus: Cardiotoxicity in Wistar rat assessed as effect on Q-T interval at 10 mg/kg, iv after 15 mins. On the set-up: dose 10 mg/kg, route intravenous. The settings on record: in vivo, 0.25 h. The series is classed as toxicity, organism-based. The gist of the method: as §1
Series [11] has as its system Rattus norvegicus. The series can be described thus: Cardiotoxicity in Wistar rat assessed as effect on QRS interval at 10 mg/kg, iv after 1 min. The series is classed as toxicity, organism-based. On the set-up: dose 10 mg/kg, route intravenous. The settings on record: in vivo. In short, it runs like this: as §1
The subject of series [12] is Rattus norvegicus. The series can be described thus: Cardiotoxicity in Wistar rat assessed as effect on QRS interval at 10 mg/kg, iv after 5 mins. The settings on record: in vivo. The series is classed as toxicity, organism-based. Details: dose 10 mg/kg, route intravenous. The gist of the method:
as §1

Series [13] concerns Rattus norvegicus. Put plainly: Cardiotoxicity in Wistar rat assessed as effect on QRS interval at 10 mg/kg, iv after 15 mins. The conditions noted are these: in vivo, 0.25 h. Details: dose 10 mg/kg, route intravenous. The series is classed as toxicity, organism-based. The gist of the method: as §1
Series [14] deals with Rattus norvegicus. The series can be described thus: Antiarrhythmic activity in iv dosed Wistar rat assessed as protection against barium chloride-induced extrasystoles administered 15 mins prior to barium chloride-challenge. The settings on record: Heart. The series is classed as functional. In short, it runs like this: (§2)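 Szekeres model in male Wistar rats. Activity is gradual disappearance of arrhythmia with restored sinus rhythm; protection against disturbances and death scored. Groups of 6 animals.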

Series [15] concerns Rattus norvegicus. Put plainly: Antiarrhythmic activity in dosed Wistar rat assessed as protection against barium chloride-induced fibrillation administered 15 mins prior to barium chloride-challenge. The settings on record: Heart. The series is classed as functional. In short, it runs like this: as §2
Series [16] has as its system Rattus norvegicus. The series can be described thus: Antiarrhythmic activity in iv dosed barium chloride-induced Wistar rat arrhythmia model assessed as protection against mortality administered 15 mins prior to barium chloride-challenge. The series is classed as functional. The conditions noted are these: Heart. In short, it runs like this:
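Male Wistar rats (180–250 g), groups of 6. Activity criterion: gradual disappearance of arrhythmia and restoration of sinus rhythm; protection against heart disturbances and death scored.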

Series [17] deals with Rattus norvegicus. The series can be described thus: Antiarrhythmic activity in Wistar rat assessed as protection against adrenaline-induced extrasystoles at 2.5 to 10 mg/kg, iv administered 15 mins prior to adrenaline-challenge. The settings on record: Heart. The series is classed as functional, organism-based. In short, it runs like this: (§3)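 Szekeres model in male Wistar rats anaesthetised with thiopental (60 mg/kg ip). Test compound given iv in water (2.5–10 mg/kg) 15 min before adrenaline 20 µg/kg iv. Scored for extrasystoles, bigeminy and mortality; activity means no premature beats and inhibited arrhythmia versus controls.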

Series [18] relates to Rattus norvegicus. Put plainly: Antiarrhythmic activity in Wistar rat assessed as protection against adrenaline-induced bigeminy at 2.5 to 10 mg/kg, iv administered 15 mins prior to adrenaline-challenge. The conditions noted are these: Heart. The series is classed as functional, organism-based. The gist of the method:
as §3

Series [19] deals with Rattus norvegicus. Put plainly: Antiarrhythmic activity in iv dosed Wistar rat assessed as protection against adrenaline-induced arrhythmia administered 15 mins prior to adrenaline-challenge. The settings on record: Heart. The series is classed as functional. In short, it runs like this: as §3
Series [20] has as its system Rattus norvegicus. The series can be described thus: Hypotensive activity in normotensive Wistar rat assessed as decrease in systolic blood pressure at 2.5 to 10 mg/kg, iv at 1 min. The settings on record: in vivo. The series is classed as organism-based, Artery. On the set-up: dose 2.5-10 mg/kg, route intravenous. The gist of the method: (§4)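 Right carotid artery cannulated with heparin-saline-filled tubing for blood pressure recording. After 5 min stabilisation, compound injected iv into the caudal vein (2.5–10 mg/kg, 1 ml/kg). Systolic and diastolic pressure followed for 60 min. n=6 per group, mean ± SEM, one-way ANOVA.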

Series [21] relates to Rattus norvegicus. The series can be described thus: Hypotensive activity in normotensive Wistar rat assessed as decrease in diastolic blood pressure at 2.5 to 10 mg/kg, iv at 1 min. The series is classed as organism-based, Artery. Details: dose 2.5-10 mg/kg, route intravenous. The conditions noted are these: in vivo. In short, it runs like this:
as §4

Series [22] concerns Rattus norvegicus. Put plainly: Hypotensive activity in normotensive Wistar rat assessed as decrease in systolic blood pressure at 2.5 to 10 mg/kg, iv after 1 min measured up to 60 mins. Details: dose 2.5-10 mg/kg, route intravenous. The settings on record: in vivo. The series is classed as organism-based, Artery. The gist of the method:
as §4

Series [23] concerns Rattus norvegicus. Put plainly: Hypotensive activity in normotensive Wistar rat assessed as decrease in diastolic blood pressure at 2.5 to 10 mg/kg, iv after 1 min measured up to 60 mins. The series is classed as organism-based, Artery. The settings on record: in vivo. On the set-up: dose 2.5-10 mg/kg, route intravenous. In short, it runs like this:
as §4

The structures appear in SMILES notation. Calls of active or inactive are those of the source.

Take `COc1ccccc1N1CCN(CCCN2C(=O)N(C)C(=O)C2(c2ccccc2)c2ccccc2)CC1.Cl`: in [1], the Ki (commonly a dissociation constant, usually derived from enzyme kinetics or from competition with a known ligand) is 412.9 nM and the negative-log Ki (pKi) (as a rule, the negative decadic logarithm of the Ki, by convention in mol/L) stood at 6.38.
In series [1], `CCOc1ccccc1N1CCN(CCCN2C(=O)N(C(C)C(=O)OC)C(=O)C2(c2ccccc2)c2ccccc2)CC1.Cl` (stereo unspecified) had a Ki of 401.2 nM and a pKi of 6.4.
Take `CCOc1ccccc1N1CCN(CC(O)CN2C(=O)N(C)C(=O)C2(c2ccccc2)c2ccccc2)CC1.Cl` (racemic): the Activity with Rattus norvegicus [2] turned out to be 246 min⁻¹; in the series with Rattus norvegicus [3] it was 241 min⁻¹; with Rattus norvegicus [4], 242 min⁻¹; in the series with Rattus norvegicus [5], 75 ms; with Rattus norvegicus [6], 79 ms; with Rattus norvegicus [7], 79 ms. Besides, the Activity in the series with Rattus norvegicus [8] stood at 109 ms; with Rattus norvegicus [9] it was 114 ms; in the series on Rattus norvegicus [10] it was 118 ms; with Rattus norvegicus [11], 18 ms; in the series with Rattus norvegicus [12], 16 ms; in the series on Rattus norvegicus [13], 17 ms. Further, the Activity result in the series with Rattus norvegicus [20], with Rattus norvegicus [21], in the series with Rattus norvegicus [22] and in the series on Rattus norvegicus [23] was “Toxic” throughout. Further, the result with Rattus norvegicus [14], in the series with Rattus norvegicus [15] and in the series on Rattus norvegicus [16] was inactive. Further, the result in the series on Rattus norvegicus [17] and in the series on Rattus norvegicus [18] was Active. Moreover, the ED50 (in general, the dose at which the effect has come halfway, by size or by number of responders) with Rattus norvegicus [19] worked out at 0.33 mg/kg.

Source of the values: ChEMBL document CHEMBL2040780, “Antiarrhythmic properties of phenylpiperazine derivatives of phenytoin with α₁-adrenoceptor affinities” (Bioorg Med Chem, 2012).
